Active and inactive are the calls of the source. No cut-off for these calls is given here.
What was measured:
[1] = biological target: T1, DNA topoisomerase 2-alpha (Homo sapiens, UniProt P11388); assay: Inhibition of human topoisomerase 2-mediated relation of supercoiled DNA at 500 uM after 60 mins
[2] = biological target: T2, DNA topoisomerase 1 (Homo sapiens) (UniProt P11387); assay: Inhibition of human topoisomerase 1-mediated relation of supercoiled DNA at 500 uM after 45 mins
T2 sequence (whole entry): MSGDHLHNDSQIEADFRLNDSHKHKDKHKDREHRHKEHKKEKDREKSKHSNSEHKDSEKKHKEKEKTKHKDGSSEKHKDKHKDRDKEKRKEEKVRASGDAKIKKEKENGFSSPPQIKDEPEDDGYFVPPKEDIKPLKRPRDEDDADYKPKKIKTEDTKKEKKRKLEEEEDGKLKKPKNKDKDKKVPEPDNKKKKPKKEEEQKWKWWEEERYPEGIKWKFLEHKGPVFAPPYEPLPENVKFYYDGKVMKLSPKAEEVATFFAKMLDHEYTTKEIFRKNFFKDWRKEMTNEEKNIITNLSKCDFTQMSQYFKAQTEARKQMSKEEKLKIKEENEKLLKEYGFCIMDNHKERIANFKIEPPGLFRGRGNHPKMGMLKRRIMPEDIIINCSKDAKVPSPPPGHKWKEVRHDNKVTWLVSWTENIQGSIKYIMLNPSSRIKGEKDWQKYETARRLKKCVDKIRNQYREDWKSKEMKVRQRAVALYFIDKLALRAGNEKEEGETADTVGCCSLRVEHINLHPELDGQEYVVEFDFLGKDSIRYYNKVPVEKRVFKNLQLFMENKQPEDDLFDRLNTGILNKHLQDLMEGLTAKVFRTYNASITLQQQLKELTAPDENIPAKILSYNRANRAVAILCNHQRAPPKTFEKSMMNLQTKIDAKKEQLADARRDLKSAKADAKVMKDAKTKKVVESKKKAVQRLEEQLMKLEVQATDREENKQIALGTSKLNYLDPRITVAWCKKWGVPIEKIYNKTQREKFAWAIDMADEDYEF
Procedure, shortened: (§1)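 Screened at 500 μM, then 100–500 μM. Read-out is 0.8% agarose gel with ethidium stain and densitometry of the supercoiled fraction. IC50 is the 50% inhibition of relaxation; triplicate, mean ± SEM.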

[3] = biological target: T3, DNA topoisomerase 1 (Homo sapiens, UniProt P11387); assay: Inhibition of human topoisomerase 1-mediated relation of supercoiled DNA after 45 mins; procedure, shortened: as §1
T3 sequence (P11387 whole entry): T2 sequence (whole entry)

[4] = tested on: Triticum aestivum; assay: Inhibition of wheat germ topoisomerase 1-mediated relaxation of supercoiled DNA at 500 uM after 45 mins
Procedure, shortened: (§2)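 Tested at 500 μM, then 75–1000 μM. Percent inhibition derived from the supercoiled fraction on 0.8% agarose gels stained with ethidium; IC50 at 50% inhibition of relaxation; triplicate, mean ± SEM.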

[5] = Inhibition of wheat germ topoisomerase 1-mediated relaxation of supercoiled DNA after 45 mins; set-up: species or system Triticum aestivum; procedure, shortened: as §2
[6] = biological target: T1, DNA topoisomerase 2-alpha; assay: Inhibition of human topoisomerase 2-mediated relation of supercoiled DNA at 100 to 1000 uM after 60 mins
[7] = biological target: T1, DNA topoisomerase 2-alpha; assay: Inhibition of human topoisomerase 2-mediated relation of supercoiled DNA after 60 mins
[8] = tested on: MCF7; assay: Growth inhibition of human MCF7 cells at 100 uM after 48 hrs by XTT assay; type: functional; conditions: MCF7, 48 h, read-out: GI
Procedure, shortened: (§3)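 XTT assay; HeLa, MCF7 and HepG2 seeded at 1.5 × 104, 2 × 104 and 3.5 × 10^4 cells/well in DMEM with 10% heat-inactivated FBS and penicillin/streptomycin, grown 24 h at 37 °C in 5% CO2. Compound added in DMEM-PS (100–500 μM) for 48 h, then XTT 4 h; OD at 450 nm, reference 650 nm. Etoposide 100 μM positive control; mean ± SEM.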

[9] = tested on: HepG2; assay: Growth inhibition of human HepG2 cells at 100 uM after 48 hrs by XTT assay; type: functional; conditions: HepG2, 48 h, read-out: GI; procedure, shortened: as §3
[10] = tested on: HeLa; assay: Growth inhibition of human HeLa cells at 100 uM after 48 hrs by XTT assay; type: functional; conditions: read-out: GI; procedure, shortened: as §3
[11] = biological target: T1, DNA topoisomerase 2-alpha; assay: Inhibition of human topoisomerase 2-mediated relation of supercoiled DNA at 100 uM after 60 mins
[12] = tested on: MCF7; assay: Growth inhibition of human MCF7 cells after 48 hrs by XTT assay; type: functional, cell-based; conditions: MCF7, 48 h; procedure, shortened: as §3
[13] = tested on: HeLa; assay: Growth inhibition of human HeLa cells after 48 hrs by XTT assay; type: functional, cell-based; procedure, shortened: as §3
[14] = tested on: HepG2; assay: Growth inhibition of human HepG2 cells after 48 hrs by XTT assay; type: functional, cell-based; conditions: HepG2, 48 h; procedure, shortened: as §3
[15] = tested on: Triticum aestivum; assay: Inhibition of wheat germ topoisomerase 1-mediated relaxation of supercoiled DNA at 75 uM after 45 mins; procedure, shortened: as §2
[16] = tested on: Triticum aestivum; assay: Inhibition of wheat germ topoisomerase 1-mediated relaxation of supercoiled DNA at 1000 uM after 45 mins; procedure, shortened: as §2
[17] = biological target: T2, DNA topoisomerase 1 (Homo sapiens); assay: Inhibition of human topoisomerase 1-mediated relation of supercoiled DNA at 100 uM after 45 mins; procedure, shortened: as §1
[18] = biological target: T1, DNA topoisomerase 2-alpha; assay: Inhibition of human topoisomerase 2-mediated relation of supercoiled DNA at 400 uM after 60 mins
[19] = biological target: T1, DNA topoisomerase 2-alpha; assay: Inhibition of human topoisomerase 2-mediated relation of supercoiled DNA at 800 uM after 60 mins

T1 sequence (P11388 whole entry): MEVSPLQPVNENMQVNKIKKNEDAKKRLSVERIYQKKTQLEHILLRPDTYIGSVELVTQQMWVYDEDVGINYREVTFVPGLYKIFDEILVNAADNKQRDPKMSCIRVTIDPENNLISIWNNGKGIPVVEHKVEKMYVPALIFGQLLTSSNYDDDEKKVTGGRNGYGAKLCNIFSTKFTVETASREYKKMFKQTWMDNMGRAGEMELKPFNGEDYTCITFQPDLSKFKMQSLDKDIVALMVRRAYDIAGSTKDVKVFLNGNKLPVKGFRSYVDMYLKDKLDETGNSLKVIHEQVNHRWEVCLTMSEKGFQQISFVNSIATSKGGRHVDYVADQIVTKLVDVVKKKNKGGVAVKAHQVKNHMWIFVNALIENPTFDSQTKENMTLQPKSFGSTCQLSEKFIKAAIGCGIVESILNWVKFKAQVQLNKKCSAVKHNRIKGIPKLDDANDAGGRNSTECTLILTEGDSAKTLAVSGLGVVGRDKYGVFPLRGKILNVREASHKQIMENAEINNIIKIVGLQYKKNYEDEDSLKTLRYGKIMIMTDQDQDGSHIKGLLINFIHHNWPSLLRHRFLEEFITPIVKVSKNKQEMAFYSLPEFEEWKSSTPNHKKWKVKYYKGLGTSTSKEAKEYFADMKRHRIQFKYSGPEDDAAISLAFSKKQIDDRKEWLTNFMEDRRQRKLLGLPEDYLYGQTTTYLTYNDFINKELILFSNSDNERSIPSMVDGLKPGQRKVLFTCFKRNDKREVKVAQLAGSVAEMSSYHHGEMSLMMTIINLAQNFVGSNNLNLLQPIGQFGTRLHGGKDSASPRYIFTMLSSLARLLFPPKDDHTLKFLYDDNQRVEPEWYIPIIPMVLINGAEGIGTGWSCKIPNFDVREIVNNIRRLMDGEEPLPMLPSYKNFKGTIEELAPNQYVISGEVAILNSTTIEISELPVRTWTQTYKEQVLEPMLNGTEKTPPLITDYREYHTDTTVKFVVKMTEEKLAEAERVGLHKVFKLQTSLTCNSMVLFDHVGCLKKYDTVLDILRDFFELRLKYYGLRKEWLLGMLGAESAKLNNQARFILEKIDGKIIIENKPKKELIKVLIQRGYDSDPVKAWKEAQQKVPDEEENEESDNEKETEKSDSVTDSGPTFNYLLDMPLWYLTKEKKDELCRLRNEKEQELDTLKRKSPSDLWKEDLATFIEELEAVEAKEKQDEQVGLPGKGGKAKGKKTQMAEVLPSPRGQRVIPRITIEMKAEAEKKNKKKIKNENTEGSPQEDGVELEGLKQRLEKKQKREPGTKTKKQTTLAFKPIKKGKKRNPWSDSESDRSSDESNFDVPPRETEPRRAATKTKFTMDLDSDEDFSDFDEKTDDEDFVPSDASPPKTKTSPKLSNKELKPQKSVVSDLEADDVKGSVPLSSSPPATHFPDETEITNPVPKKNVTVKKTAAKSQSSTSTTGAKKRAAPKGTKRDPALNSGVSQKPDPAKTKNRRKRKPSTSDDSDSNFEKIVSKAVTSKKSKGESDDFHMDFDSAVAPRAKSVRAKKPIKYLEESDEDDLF

SMILES | inhibition [1] | inhibition [2] | IC50 [3] | inhibition [4] | IC50 [5] | inhibition [6] | IC50 [7] | further results
C[C@@H]1O[C@@H](Oc2cc(O)c3c(=O)c(O[C@@H]4O[C@H](CO)[C@H](O)[C@H](O)[C@H]4O[C@@H]4O[C@@H](C)[C@H](O)[C@@H](O)[C@H]4O)c(-c4ccc(O)cc4)oc3c2)[C@H](O)[C@H](O)[C@H]1O | Active | Active | 260 µM | Active | 150 µM | – | – | –
C[C@@H]1O[C@@H](Oc2cc(O)c3c(=O)c(O[C@@H]4OC[C@H](O)[C@H](O)[C@H]4O)c(-c4ccc(O)cc4)oc3c2)[C@H](O)[C@H](O)[C@H]1O | Active | Active | 250 µM | Active | 240 µM | Dose-dependent effect | 330 µM | –
COc1cc([C@@H]2c3cc4c(cc3[C@@H](O[C@@H]3O[C@@H]5CO[C@@H](C)O[C@H]5[C@H](O)[C@H]3O)[C@H]3COC(=O)[C@H]23)OCO4)cc(OC)c1O [ETOPOSIDE] | – | – | – | – | – | – | – | inhibition of growth at 100 µM [8]: 100%; inhibition of growth at 100 µM [9]: 100%; inhibition of growth at 100 µM [10]: 100%
C[C@@H]1O[C@@H](Oc2cc(O)c3c(=O)c(O[C@H]4OC[C@@](O)(CO)[C@@H]4O)c(-c4ccc(O)cc4)oc3c2)[C@H](O)[C@H](O)[C@H]1O | Active | – | – | – | – | Dose-dependent effect | 550 µM | inhibition [18]: 44%; inhibition [19]: 80%

More lines, in order of falling IC50 [3], values ahead:

inhibition [1] | inhibition [2] | IC50 [3] | inhibition [4] | IC50 [5] | inhibition [6] | IC50 [7] | SMILES | further results
Active | Active | 220 µM | – | – | – | – | C[C@@H]1O[C@@H](Oc2cc(O)c3c(=O)c(O[C@@H]4O[C@H](CO)[C@@H](O)[C@H](O)[C@H]4O[C@@H]4O[C@@H](C)[C@H](O)[C@@H](O)[C@H]4O)c(-c4ccc(O)cc4)oc3c2)[C@H](O)[C@H](O)[C@H]1O | –
Active | Active | 180 µM | Active | 200 µM | – | – | C[C@@H]1O[C@@H](Oc2cc(O)c3c(=O)c(O[C@@H]4O[C@H](CO)[C@H](O)[C@H](O)[C@H]4O)c(-c4ccc(O)cc4)oc3c2)[C@H](O)[C@H](O)[C@H]1O | –
88% | Active | 150 µM | Active | 120 µM | Dose-dependent effect | 240 µM | CC(=O)OC[C@]1(O)CO[C@H](Oc2c(-c3ccc(O)cc3)oc3cc(O[C@@H]4O[C@@H](C)[C@H](O)[C@@H](O)[C@H]4O)cc(O)c3c2=O)[C@H]1O | inhibition [11]: 22%; IC50 [12]: 350 µM; IC50 [13]: 350 µM; IC50 [14]: 410 µM; inhibition [15]: 44%; inhibition [16]: 99%
Active | 94% | 110 µM | Active | 350 µM | Dose-dependent effect | 600 µM | C[C@@H]1O[C@@H](Oc2cc(O)c3c(=O)c(O[C@@H]4O[C@H](CO)[C@@H](O)[C@H](O)[C@H]4O)c(-c4ccc(O)cc4)oc3c2)[C@H](O)[C@H](O)[C@H]1O | inhibition [17]: 45%

— ChEMBL document CHEMBL1926537, “Catalytic inhibition of eukaryotic topoisomerases I and II by flavonol glycosides extracted from Vicia faba and Lotus edulis” (J Nat Prod, 2011)
